According to ChEMBL document CHEMBL1909512, “Indolin-2-one p38α inhibitors III: bioisosteric amide replacement” (Bioorg Med Chem Lett, 2011):
Values belong to the compound of their own block, whether it stands above or below them.

Tests used:
Blood = experiment: Inhibition of LPS-induced TNFalpha release in human whole blood after 24 hrs by ELISA; assay type: functional, tissue-based
[1] = target: Mitogen-activated protein kinase 14 (Homo sapiens, UniProt Q16539)
[2] = Metabolic stability in rat liver microsomes assessed as compound turnover at 5 uM after 30 mins in presence of NADPH; assay type: ADME, Microsome; settings: read-out: Drug metabolism
Method in brief: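 5 µM test compound incubated with rat or human hepatic microsomes (1 mg/mL) plus NADPH for 30 min at 37 °C; result given as % turnover.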

[3] = Metabolic stability in human liver microsomes assessed as compound turnover at 5 uM after 30 mins in presence of NADPH; assay type: ADME, Microsome; settings: read-out: Drug metabolism
Liver microsomes [4] = experiment: Metabolic stability in human liver microsomes assessed as compound turnover at 5 uM after 30 mins in absence of NADPH; assay type: ADME, Microsome; settings: 0.5 h
[5] = Apparent passive permeability from apical to basolateral side of the human Caco2 cells at 12.5 uM; assay type: ADME, cell-based; settings: Caco-2
Method in brief: (§1)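 Passive permeability across Caco-2 monolayer measured with 12.5 µM test compound in both directions (apical-to-basal and basal-to-apical); Papp reported in 10^-6 cm/s.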

[6] = Apparent passive permeability from basolateral to apical side of the human Caco2 cells at 12.5 uM; assay type: ADME, cell-based; settings: Caco-2; method in brief: as §1
CHO [7] = experiment: Cytotoxicity against CHO cells; assay type: cell-based; settings: Cricetulus griseus
[8] = Half life in rat at 1 mg/kg, iv; assay type: ADME, organism-based; set-up: dose 1 mg/kg, route intravenous; settings: in vivo
[9] = Cmax in rat at 1 mg/kg, iv; assay type: ADME, organism-based; set-up: dose 1 mg/kg, route intravenous; settings: in vivo
[10] = Clearance in rat at 1 mg/kg, iv; assay type: ADME, organism-based; set-up: dose 1 mg/kg, route intravenous; settings: in vivo
[11] = AUC (0 to infinity) in rat at 1 mg/kg, iv; assay type: ADME, organism-based; set-up: time infinity, dose 1 mg/kg, route intravenous; settings: plasma
[12] = Volume of distribution at steady state in rat at 1 mg/kg, iv; assay type: ADME, organism-based; set-up: dose 1 mg/kg, route intravenous; settings: in vivo, read-out: Vdss
[13] = Mean residence time in rat at 1 mg/kg, iv; assay type: ADME, organism-based; set-up: dose 1 mg/kg, route intravenous; settings: in vivo
[14] = Cmax in rat at 10 mg/kg, po; assay type: ADME, organism-based; set-up: dose 10 mg/kg, route oral; settings: in vivo
[15] = AUC (0 to infinity) in rat at 10 mg/kg, po; assay type: ADME, organism-based; set-up: time infinity, dose 10 mg/kg, route oral; settings: plasma
[16] = Oral bioavailability in rat at 10 mg/kg; assay type: ADME, organism-based; settings: in vivo
CHO [17] = experiment: Cytotoxicity against CHO cells at 200 uM; assay type: cell-based, Cricetulus griseus; settings: chinese hamster
Liver microsomes [18] = experiment: Metabolic stability in human liver microsomes in absence of NADPH; assay type: ADME, Microsome
Liver microsomes [19] = experiment: Metabolic stability in rat liver microsomes in absence of NADPH; assay type: ADME, Microsome

Chain of Mitogen-activated protein kinase 14 (Q16539 whole entry): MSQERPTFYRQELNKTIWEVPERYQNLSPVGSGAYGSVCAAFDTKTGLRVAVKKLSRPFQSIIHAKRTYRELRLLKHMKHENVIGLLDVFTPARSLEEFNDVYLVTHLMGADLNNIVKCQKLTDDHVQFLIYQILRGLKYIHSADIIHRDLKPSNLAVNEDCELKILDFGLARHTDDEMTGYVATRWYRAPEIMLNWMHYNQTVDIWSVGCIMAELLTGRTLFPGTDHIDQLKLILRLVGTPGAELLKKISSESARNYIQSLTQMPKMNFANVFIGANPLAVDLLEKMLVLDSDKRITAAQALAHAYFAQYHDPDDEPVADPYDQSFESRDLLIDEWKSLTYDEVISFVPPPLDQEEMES

Compound: Cc1ccc2c(N)noc2c1-c1ccc2c(c1)NC(=O)C21CCC(F)(F)CC1
- IC50 (Blood): 0.137 µM
- IC50 [1]: 0.0012 µM

- IC50 (Blood): 0.438 µM
Compound: O=C1Nc2cc(-c3cccc4c(NC5CC5)noc34)c(Cl)cc2C12CCCC2

Compound: O=C1Nc2cc(-c3cccc4c(NC5CC5)noc34)ccc2C12CCCC2
- IC50 (Blood): 1.26 µM
- IC50 [1]: 0.038 µM

- IC50 [1]: 0.135 µM
Compound: Cc1ccc(-c2nnc(C3CC3)[nH]2)cc1-c1ccc2c(c1)NC(=O)C21CCCC1

- IC50 (Blood): 0.05 µM
- metabolised at 0.5 h, 5 µM [2]: < 5%
- metabolised at 0.5 h, 5 µM [3]: 6%
- Stability (Liver microsomes [4]): Stable
- Papp A→B at 12.5 µM [5]: 2 ×10⁻⁶ cm/s
- Papp B→A at 12.5 µM [6]: 45 ×10⁻⁶ cm/s
- half-life [8]: 3.8 h
- Cmax [9]: 1300 ng/mL
- clearance [10]: 17.2 mL/min/kg
- AUC(0-inf) [11]: 1030 ng·h/mL
- Vd [12]: 1.75 L/kg
- MRT [13]: 1.8 h
- Cmax [14]: 632 ng/mL
- AUC(0-inf) [15]: 1370 ng·h/mL
- bioavailability [16]: 13%
Compound: Cc1nnc(-c2ccc(C)c(-c3ccc4c(c3)NC(=O)C43CCN(S(C)(=O)=O)CC3)c2)[nH]1
- IC50 (CHO [7]): 100 µM

- IC50 (Blood): 0.731 µM
Compound: Cc1ccc2c(N)noc2c1-c1ccc2c(c1)NC(=O)C2(C)C

Compound: Cc1ccc2c(N)noc2c1-c1ccc2c(c1)NC(=O)C21CCOCC1
- IC50 (Blood): 0.145 µM
- metabolised at 0.5 h, 5 µM [2]: 9%
- metabolised at 0.5 h, 5 µM [3]: 3%
- Stability (Liver microsomes [4]): Stable
- Papp A→B at 12.5 µM [5]: 28 ×10⁻⁶ cm/s
- Papp B→A at 12.5 µM [6]: 16 ×10⁻⁶ cm/s
- Activity (CHO [17]): 16%
- half-life [8]: 1.9 h
- Cmax [9]: 752 ng/mL
- clearance [10]: 13.8 mL/min/kg
- AUC(0-inf) [11]: 1230 ng·h/mL
- Vd [12]: 2 L/kg
- MRT [13]: 2.5 h
- Cmax [14]: 141 ng/mL
- AUC(0-inf) [15]: 961 ng·h/mL
- bioavailability [16]: 8%
- IC50 [1]: 0.005 µM

- IC50 [1]: 0.087 µM
Compound: Cc1nnc(-c2ccc(C)c(-c3ccc4c(c3)NC(=O)C4(C)C)c2)[nH]1

- IC50 (Blood): 0.0107 µM
- metabolised at 0.5 h, 5 µM [2]: 25%
- metabolised at 0.5 h, 5 µM [3]: 32%
- Stability (Liver microsomes [4]): Stable
- Papp A→B at 12.5 µM [5]: 10 ×10⁻⁶ cm/s
- Papp B→A at 12.5 µM [6]: 4 ×10⁻⁶ cm/s
Compound: Cc1ccc2c(NC3CC3)noc2c1-c1ccc2c(c1)NC(=O)C21CCC(F)(F)CC1
- Activity (CHO [17]): 56%

- IC50 (Blood): 0.624 µM
Compound: Cc1nnc(-c2ccc(C)c(-c3ccc4c(c3)NC(=O)C43CCC3)c2)[nH]1

- IC50 (Blood): 0.253 µM
Compound: Cc1ccc(-c2ncn[nH]2)cc1-c1ccc2c(c1)NC(=O)C21CCCC1

- Stability (Liver microsomes [18]): Stable
- Stability (Liver microsomes [19]): Stable
- IC50 [1]: 0.583 µM
Compound: Cc1nc(-c2ccc(C)c(-c3ccc4c(c3)NC(=O)C43CCCC3)c2)no1
